# Measurements as given in ChEMBL document CHEMBL2057102, “Aminothienopyridazine inhibitors of tau aggregation: evaluation of structure-activity relationship leads to selection of candidates with desirable in vivo properties” (Bioorg Med Chem, 2012).
# Columns and labels:
# [1] = (§1) Drug uptake in B6C3F1 mouse plasma at 5 mg/kg, ip after 1 hr; assay type: ADME, organism-based; set-up: dose 5 mg/kg, route intraperitoneal; details: B6C3F1, mouse, plasma
# Outline: (§2)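 Single i.p. dose of 5 mg/kg, sacrifice 1 h later. Perfused brain hemispheres were homogenized in 10 mM ammonium acetate pH 5.7 (50% w/v). EDTA plasma was taken. Brain homogenate or plasma was extracted with acetonitrile and analysed by LC-MS/MS (MRM) against matrix standard curves. Brain-to-plasma ratio was taken from total levels.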
# [2] = (§3) Drug uptake in B6C3F1 mouse brain at 5 mg/kg, ip after 1 hr; assay type: ADME, organism-based; set-up: dose 5 mg/kg, route intraperitoneal; details: B6C3F1, mouse, brain, read-out: Drug uptake; outline: as §2
# [3] = organism: Homo sapiens; test: Inhibition of heparin-induced tau K18PL mutant aggregation assessed as soluble tau fragment level at 50 uM after 5 days by SDS-PAGE analysis
# Outline: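 Secondary centrifugation assay. Heparin-induced K18 P301L tau fibrillization mixtures with compound at 50 μM were centrifuged. Soluble and insoluble fractions were analysed by SDS-PAGE to give the percentage of tau remaining soluble.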
# [4] = organism: Homo sapiens; test: Inhibition of heparin-induced alexa red-labelled tau K18PL mutant aggregation after 6 hrs by thioflavin-T fluorescence assay relative to control
# Outline: (§4)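 Heparin-induced fibrillization of tau K18 fragment (residues 244–369) carrying P301L, with tau at 20 μM in sodium acetate buffer. Fibril formation was read by thioflavin-T fluorescence. IC50 came from sigmoidal fitting of concentration-response data, each concentration in triplicate. Values are from a single fit, or the mean of 2 or more analyses where marked.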
# [5] = Inhibition of heparin-induced alexa red-labelled tau K18PL mutant aggregation after 6 hrs by thioflavin-T fluorescence assay; set-up: species or system Homo sapiens; outline: as §4
# [6] = tested on: Mus musculus; test: Ratio of drug level in brain to plasma in B6C3F1 mouse at 5 mg/kg, ip after 1 hr
# [7] = tested on: Plasma; test: as §1; assay type: ADME, organism-based; set-up: dose 5 mg/kg, route intraperitoneal; details: mouse, in vivo, 1 h, BLD = below limit of detection; outline: as §2
# [8] = tested on: Brain; test: as §3; assay type: ADME, organism-based; set-up: dose 5 mg/kg, route intraperitoneal; details: mouse, in vivo, 1 h, BLD = below limit of detection; outline: as §2
# [9] = Ratio of fraction unbound in brain homogenate to plasma in mouse at 1 uM after 5 hrs by equilibrium dialysis; assay type: ADME, tissue-based
# Outline: (§5)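 Rapid equilibrium dialysis. Compound at 1 μM in mouse plasma or brain homogenate, each diluted threefold with 100 mM sodium phosphate pH 7.4. Triplicate samples dialysed against the same buffer for 5 h at 37 °C with shaking. Both sides were matrix-matched, extracted with acetonitrile and run by LC-MS/MS. fu is buffer response over sample response; brain fu was corrected for tissue dilution.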
# [10] = tested on: Brain; test: Fraction unbound in mouse brain homogenate at 1 uM after 5 hrs by equilibrium dialysis; assay type: ADME, tissue-based; outline: as §5
structure (smiles),measurement,setting,value
CC(C)NC(=O)c1nn(-c2ccc(O)cc2)c(=O)c2c(N)scc12,concentration at 1 h,[1],150 ng/mL
same,concentration at 1 h,[2],14.1 ng/g
same,inhibition,[3],84%
same,Imax,[4],86%
same,IC50,[5],15.8 µM
same,BPR,[6],0.098
Cc1n[nH]c(=O)c2c(N)scc12,Cp,[7],BLD
same,Drug uptake,[8],BLD
same,inhibition,[3],81%
same,Imax,[4],87%
same,IC50,[5],8 µM
CCOC(=O)c1nn(-c2ccc(O)cc2)c(=O)c2c(N)scc12,inhibition,[3],69%
same,Imax,[4],81%
same,IC50,[5],5 µM
Nc1scc2c(C(=O)O)nn(-c3ccc(C(F)(F)F)cc3)c(=O)c12,inhibition,[3],83%
same,Imax,[4],88%
same,IC50,[5],19.9 µM
CCOC(=O)c1nn(-c2ccccc2Cl)c(=O)c2c(N)scc12,inhibition,[3],71%
same,Imax,[4],75%
same,IC50,[5],2 µM
CCOC(=O)c1nn(-c2cccc(Cl)c2)c(=O)c2c(N)scc12,inhibition,[3],73%
same,Imax,[4],82%
same,IC50,[5],3.2 µM
Cc1nn(C)c(=O)c2c(N)scc12,concentration at 1 h,[1],10 ng/mL
same,Drug uptake,[8],BLD
same,inhibition,[3],76%
same,Imax,[4],82%
same,IC50,[5],2.5 µM
CC(C)NC(=O)c1nn(-c2ccc(F)cc2)c(=O)c2c(N)scc12,concentration at 1 h,[1],110 ng/mL
same,concentration at 1 h,[2],280 ng/g
same,Ratio,[9],1.3
same,inhibition,[3],77%
same,Fu,[10],2.9%
same,Imax,[4],89%
same,IC50,[5],1.6 µM
same,BPR,[6],2.68
CC(C)NC(=O)c1nn(-c2cccc(Cl)c2)c(=O)c2c(N)scc12,inhibition,[3],73%
same,Imax,[4],82%
same,IC50,[5],3.2 µM
CCOC(=O)c1nn(-c2ccc(OC(F)(F)F)cc2)c(=O)c2c(N)scc12,inhibition,[3],29%
same,Imax,[4],41%
CC(C)NC(=O)c1nn(-c2ccc(Cl)cc2)c(=O)c2c1CSC2=O,concentration at 1 h,[1],4700 ng/mL
same,concentration at 1 h,[2],16.3 ng/g
same,inhibition,[3],85%
same,Imax,[4],96%
same,IC50,[5],10 µM
same,BPR,[6],0.0035
Nc1scc2c(C(=O)O)nn(-c3ccc(F)cc3)c(=O)c12,inhibition,[3],83%
same,Imax,[4],84%
same,IC50,[5],2 µM
CCOC(=O)C1=NN(c2ccc(Cl)cc2)C(=O)C(C#N)C1C (stereo not given),inhibition,[3],21%
same,Imax,[4],4.4%
CC(C)NC(=O)c1nn(-c2ccc(OC(F)(F)F)cc2)c(=O)c2c(N)scc12,inhibition,[3],42%
same,Imax,[4],67%
same,IC50,[5],15.8 µM
CCOC(=O)c1nn(-c2ccc(Cl)cc2)c(=O)c2c(N)sc(Cl)c12,inhibition,[3],65%
same,Imax,[4],88%
same,IC50,[5],2 µM
CCOC(=O)c1nn(-c2ccc(Cl)cc2)c(=O)c2c(N)sc(Br)c12,inhibition,[3],62%
same,Imax,[4],92%
same,IC50,[5],4 µM
Cc1nn(C2CCCCC2)c(=O)c2c(N)scc12,inhibition,[3],86%
same,Imax,[4],65%
same,IC50,[5],31.6 µM
Cc1nn(-c2cccnc2)c(=O)c2c(N)scc12,inhibition,[3],84%
same,Imax,[4],74%
same,IC50,[5],4 µM
Nc1scc2c(C(=O)O)nn(-c3ccc(OC(F)(F)F)cc3)c(=O)c12,inhibition,[3],71%
same,Imax,[4],92%
same,IC50,[5],1.6 µM
Nc1scc2c(C(=O)NC3CC3)nn(-c3ccccc3Cl)c(=O)c12,inhibition,[3],44%
same,Imax,[4],68%
Nc1scc2c(C(=O)O)nn(-c3cccc(Cl)c3)c(=O)c12,inhibition,[3],73%
same,Imax,[4],92%
same,IC50,[5],1.6 µM
CC(C)c1ccc(-n2nc(C(=O)NC3CC3)c3csc(N)c3c2=O)cc1,inhibition,[3],86%
same,Imax,[4],82%
same,IC50,[5],4 µM
Cc1nn(C(C)C)c(=O)c2c(N)scc12,inhibition,[3],17%
same,Imax,[4],95%
same,IC50,[5],19.9 µM
Nc1scc2c(-c3ccccc3)nn(CC(F)(F)F)c(=O)c12,inhibition,[3],82%
same,Imax,[4],103%
same,IC50,[5],6.3 µM
CCOC(=O)c1nn(-c2ccc(F)cc2)c(=O)c2c(N)scc12,inhibition,[3],63%
same,Imax,[4],77%
same,IC50,[5],1 µM
Nc1scc2c(C(=O)NC3CC3)nn(-c3ccc(C(F)(F)F)cc3)c(=O)c12,inhibition,[3],83%
same,Imax,[4],64%
same,IC50,[5],6.3 µM
CCOC(=O)c1c(C(=O)c2ccccc2)csc1N,inhibition,[3],6.5%
same,Imax,[4],29%
CCOC(=O)c1nn(-c2ccc(C(F)(F)F)cc2)c(=O)c2c(N)scc12,inhibition,[3],27%
same,Imax,[4],48%
Nc1scc2c(C(=O)O)nn(-c3ccc(O)cc3)c(=O)c12,inhibition,[3],70%
same,Imax,[4],84%
same,IC50,[5],4 µM
Cc1nn(Cc2ccccc2)c(=O)c2c(N)scc12,concentration at 1 h,[1],78 ng/mL
same,concentration at 1 h,[2],48 ng/g
same,Ratio,[9],0.77
same,inhibition,[3],73%
same,Fu,[10],5.1%
same,Imax,[4],89%
same,IC50,[5],1.6 µM
same,BPR,[6],0.6
Cc1nn(-c2ccc(Cl)cc2)c(=O)c2c(N)scc12,inhibition,[3],70%
same,Imax,[4],85%
same,IC50,[5],2 µM
Cc1nn(-c2ccccn2)c(=O)c2c(N)scc12,concentration at 1 h,[1],61 ng/mL
same,concentration at 1 h,[2],7.5 ng/g
same,inhibition,[3],78%
same,Imax,[4],85%
same,IC50,[5],2 µM
same,BPR,[6],0.116
CCOC(=O)c1nn(-c2ccc(C(C)C)cc2)c(=O)c2c(N)scc12,inhibition,[3],17%
same,Imax,[4],8%
CC(C)n1nc(-c2ccccc2)c2csc(N)c2c1=O,inhibition,[3],92%
same,Imax,[4],89%
same,IC50,[5],19.9 µM
O=C(O)c1nn(-c2ccc(F)cc2)c(=O)c2c1CSC2=O,inhibition,[3],87%
same,Imax,[4],92%
same,IC50,[5],2.5 µM
Cc1nn(CC(F)(F)F)c(=O)c2c(N)scc12,inhibition,[3],78%
same,Imax,[4],81%
same,IC50,[5],10 µM
CCOC(=O)c1nn(-c2ccc(Cl)cc2)c(=O)c2c1C(O)NC2=O (stereo not given),inhibition,[3],15%
same,Imax,[4],57%
Nc1scc2c(C(=O)NCC(F)(F)F)nn(-c3ccc(F)cc3)c(=O)c12,concentration at 1 h,[1],401 ng/mL
same,concentration at 1 h,[2],637 ng/g
same,Ratio,[9],2.31
same,inhibition,[3],75%
same,Fu,[10],3.2%
same,Imax,[4],83%
same,IC50,[5],8 µM
same,BPR,[6],1.59
Nc1scc2c(C(=O)O)nn(-c3ccccc3Cl)c(=O)c12,inhibition,[3],64%
same,Imax,[4],86%
same,IC50,[5],3.2 µM
CCOC(=O)c1nn(-c2ccc(Cl)cc2)c(=O)c2c(NC)scc12,inhibition,[3],51%
same,Imax,[4],39%
